Values after ≈ are worked out from the molar mass of the structure shown. Active and inactive are the calls of the source. No cut-off for these calls is given here.
How the values were obtained:
[1] = target: Pyruvate kinase PKLR (Homo sapiens) (UniProt P30613); test: Inhibition of recombinant his-tagged human pyruvate kinase R expressed in Escherichia coli BL-21(DE3) using PEP as substrate at 5 uM after 5 mins by L-LDH coupled assay relative to control
How it was run: (§1)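 His-tagged human PK isoform in a continuous rabbit muscle L-LDH-coupled assay, read as 340 nm absorbance change. Compounds added from DMSO, final DMSO ≤1%. Three measurements, each in triplicate.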

[2] = Inhibition of recombinant his-tagged methicillin-resistant Staphylococcus aureus pyruvate kinase expressed in Escherichia coli BL-21(DE3) using PEP as substrate after 5 mins by L-LDH coupled assay
[3] = target: Pyruvate kinase PKM (Homo sapiens) (UniProt P14618); test: Inhibition of recombinant his-tagged human pyruvate kinase M1 expressed in Escherichia coli BL-21(DE3) using PEP as substrate at 5 uM after 5 mins by L-LDH coupled assay relative to control; how it was run: as §1
[4] = target: Pyruvate kinase PKLR (Homo sapiens) (UniProt P30613); test: Inhibition of recombinant his-tagged human pyruvate kinase L expressed in Escherichia coli BL-21(DE3) using PEP as substrate at 5 uM after 5 mins by L-LDH coupled assay relative to control; how it was run: as §1
[5] = target: Pyruvate kinase PKM (Homo sapiens) (UniProt P14618); test: Inhibition of recombinant his-tagged human pyruvate kinase M2 expressed in Escherichia coli BL-21(DE3) using PEP as substrate at 5 uM after 5 mins by L-LDH coupled assay relative to control; how it was run: as §1
[6] = target: Pyruvate kinase PKLR (Homo sapiens) (UniProt P30613); test: Inhibition of recombinant his-tagged human pyruvate kinase L expressed in Escherichia coli BL-21(DE3) using PEP as substrate at 10 uM after 5 mins by L-LDH coupled assay relative to control; how it was run: as §1
[7] = target: Pyruvate kinase PKLR (Homo sapiens) (UniProt P30613); test: Inhibition of recombinant his-tagged human pyruvate kinase R expressed in Escherichia coli BL-21(DE3) using PEP as substrate at 10 uM after 5 mins by L-LDH coupled assay relative to control; how it was run: as §1
[8] = target: Pyruvate kinase PKM (Homo sapiens) (UniProt P14618); test: Inhibition of recombinant his-tagged human pyruvate kinase M2 expressed in Escherichia coli BL-21(DE3) using PEP as substrate at 10 uM after 5 mins by L-LDH coupled assay relative to control; how it was run: as §1
[9] = target: Pyruvate kinase PKM (Homo sapiens) (UniProt P14618); test: Inhibition of recombinant his-tagged human pyruvate kinase M1 expressed in Escherichia coli BL-21(DE3) using PEP as substrate at 10 uM after 5 mins by L-LDH coupled assay relative to control; how it was run: as §1
Staphylococcus aureus [10] = test: Antibacterial activity against methicillin-resistant Staphylococcus aureus 252 by 2-fold serial broth microdilution method; assay type: functional
Staphylococcus aureus [11] = test: Antibacterial activity against methicillin-susceptible Staphylococcus aureus RN4220 by 2-fold serial broth microdilution method; assay type: functional

Pyruvate kinase PKLR (Homo sapiens), sequence (P30613 whole entry, looked up, canonical isoform): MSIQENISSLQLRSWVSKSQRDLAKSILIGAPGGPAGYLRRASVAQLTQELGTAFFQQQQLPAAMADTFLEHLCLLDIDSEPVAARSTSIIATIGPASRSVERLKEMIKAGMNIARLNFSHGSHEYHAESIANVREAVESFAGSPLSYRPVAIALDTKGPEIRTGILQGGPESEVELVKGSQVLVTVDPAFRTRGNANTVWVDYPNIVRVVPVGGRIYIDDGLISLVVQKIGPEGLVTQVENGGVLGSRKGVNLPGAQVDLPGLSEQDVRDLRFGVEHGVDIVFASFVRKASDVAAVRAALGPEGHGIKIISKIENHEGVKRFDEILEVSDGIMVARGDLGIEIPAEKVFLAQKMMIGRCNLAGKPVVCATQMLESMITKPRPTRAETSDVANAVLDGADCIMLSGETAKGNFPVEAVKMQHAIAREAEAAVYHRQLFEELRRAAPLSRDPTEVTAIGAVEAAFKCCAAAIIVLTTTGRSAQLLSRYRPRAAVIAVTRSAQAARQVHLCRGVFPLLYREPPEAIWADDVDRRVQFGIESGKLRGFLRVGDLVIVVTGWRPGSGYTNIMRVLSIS
Pyruvate kinase PKM (Homo sapiens), sequence (P14618 2-531 limits assumed): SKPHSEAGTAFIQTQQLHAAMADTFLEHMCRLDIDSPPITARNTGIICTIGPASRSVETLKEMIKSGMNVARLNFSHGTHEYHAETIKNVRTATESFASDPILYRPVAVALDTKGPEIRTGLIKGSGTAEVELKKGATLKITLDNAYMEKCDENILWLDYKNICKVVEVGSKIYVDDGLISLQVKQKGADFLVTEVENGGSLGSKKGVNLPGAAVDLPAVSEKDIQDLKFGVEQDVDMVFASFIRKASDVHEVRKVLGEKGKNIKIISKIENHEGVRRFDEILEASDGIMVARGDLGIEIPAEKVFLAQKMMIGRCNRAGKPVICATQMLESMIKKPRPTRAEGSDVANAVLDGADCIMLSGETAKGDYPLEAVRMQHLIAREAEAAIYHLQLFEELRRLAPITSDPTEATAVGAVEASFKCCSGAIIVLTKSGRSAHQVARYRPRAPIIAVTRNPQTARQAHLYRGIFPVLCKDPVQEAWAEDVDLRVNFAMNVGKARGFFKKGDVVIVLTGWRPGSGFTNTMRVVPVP

For `O=C(c1nc(-c2c[nH]c3cc(I)ccc23)c[nH]1)c1c[nH]c2cc(I)ccc12`, the inhibition [1] was under 40%, the IC50 [2] was 3.3 nM and the inhibition [3] was 0%. The inhibition [4] was under 40% and the inhibition [5] was 0%.
In the case of `O=C(c1nc(-c2c[nH]c3c(Cl)cccc23)c[nH]1)c1c[nH]c2c(Cl)cccc12`, the inhibition [6] is reported as “inactive”, the inhibition [7] is reported as “inactive” and the inhibition [8] is reported as “inactive”. For the same compound, the IC50 [2] was 26000 nM and the inhibition [9] was “inactive”.
With `O=C(c1nc(-c2c[nH]c3ccc(Br)cc23)c[nH]1)c1c[nH]c2ccc(Br)cc12` the inhibition [1] was under 40%, the IC50 [2] was 6.4 nM and the inhibition [3] was 0%. For the same compound, the inhibition [4] was under 40% and the inhibition [5] was 0%.
Work on `O=C(c1nc(-c2c[nH]c3cc(Cl)ccc23)c[nH]1)c1c[nH]c2cc(Cl)ccc12` yielded an inhibition [1] of under 40%, an IC50 [2] of 1.5 nM and an inhibition [3] of 0%. For the same compound, the inhibition [4] was under 40% and the inhibition [5] was 0%.
Work on `O=C(c1ncc(-c2c[nH]c3cc(Br)ccc23)[nH]1)c1c[nH]c2cc(Br)ccc12` yielded an inhibition [1] of under 40%, an inhibition [3] of 0% and an inhibition [4] of under 40%. The inhibition [5] was 0%.
For `O=C1NC[C@@H](c2c[nH]c3cc(Br)ccc23)N[C@H]1c1c[nH]c2cc(Br)ccc12` (relative stereo) [CIS-3,4-DIHYDROHAMACANTHIN B], the MIC (Staphylococcus aureus [10]) was 12.5 µg/mL (≈ 25.6 µM), the IC50 [2] was 16 nM and the MIC (Staphylococcus aureus [11]) was 6.25 µg/mL (≈ 12.8 µM).
With `O=C(c1nc(-c2c[nH]c3ccccc23)c[nH]1)c1c[nH]c2ccccc12` the inhibition [6] was “inactive”, the inhibition [7] was “inactive” and the inhibition [8] was “inactive”. The inhibition [9] was “inactive”.
In the case of `O=C(c1nc(-c2c[nH]c3cc(F)ccc23)c[nH]1)c1c[nH]c2cc(F)ccc12`, the inhibition [6] is reported as “inactive”, the inhibition [7] is reported as “inactive” and the inhibition [8] is reported as “inactive”. The IC50 [2] was 24 nM and the inhibition [9] was “inactive”.
